# Test results published in ChEMBL document CHEMBL3045579, “Herbicidal activity of cineole derivatives” (2010).
# Activity calls are given as the source filed them. The rule behind the calls is not given here.
# How the values were obtained:
# Type in all cases: functional
# Lolium rigidum [1] = assay: Pre-emergence herbicidal activity against Lolium rigidum seeds assessed as root length at 0.1 mol/l at 25 degC after 72 hr by laboratory-based agar medium bioassay relative to control
# How it was run: (§1)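 Solutions tested at 1 to 1 × 10^-4 mol L^-1. 10 seeds/dish, 5 randomized replicate dishes angled ~70°. Incubated 72 h at 25 °C in light. Solvent and no-solvent controls. Germination, root length and shoot length recorded.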
# Radish [2] = assay: Pre-emergence herbicidal activity against Raphanus sativus var.Long scarlet (radish) seeds assessed as concentration required to suppress shoot growth at 25 degC after 72 hr by laboratory-based agar medium bioassay
# Lolium rigidum [3] = assay: Pre-emergence herbicidal activity against Lolium rigidum seeds assessed as shoot length at 0.1 mol/l at 25 degC after 72 hr by laboratory-based agar medium bioassay relative to control; how it was run: as §1
# Radish [4] = assay: Pre-emergence herbicidal activity against Raphanus sativus var.Long scarlet (radish) seeds assessed as root length at 0.1 mol/l at 25 degC after 72 hr by laboratory-based agar medium bioassay relative to control; how it was run: as §1
# Lolium rigidum [5] = assay: Pre-emergence herbicidal activity against Lolium rigidum seeds assessed as concentration required to suppress root growth at 25 degC after 72 hr by laboratory-based agar medium bioassay
# Radish [6] = assay: Pre-emergence herbicidal activity against Raphanus sativus var.Long scarlet (radish) seeds assessed as concentration required to suppress seed germination at 25 degC after 72 hr by laboratory-based agar medium bioassay
# Lolium rigidum [7] = assay: Pre-emergence herbicidal activity against Lolium rigidum seeds assessed as concentration required to suppress seed germination at 25 degC after 72 hr by laboratory-based agar medium bioassay
# Radish [8] = assay: Pre-emergence herbicidal activity against Raphanus sativus var.Long scarlet (radish) seeds assessed as concentration required to suppress root growth at 25 degC after 72 hr by laboratory-based agar medium bioassay
# Radish [9] = assay: Pre-emergence herbicidal activity against Raphanus sativus var.Long scarlet (radish) seeds assessed as root length at 0.1 mol/l at 25 degC after 72 hr by laboratory-based agar medium bioassay relative to 1,8-Cineole
# How it was run: (§2)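 Agar-plate assay as above: compound in organic solvent evaporated onto Ca/B water agar, 10 seeds × 5 dishes, 72 h at 25 °C in light. Germination, root length or shoot length at 0.1 mol L^-1 expressed relative to 1,8-cineole.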
# Lolium rigidum [10] = assay: Pre-emergence herbicidal activity against Lolium rigidum seeds assessed as shoot length at 0.1 mol/l at 25 degC after 72 hr by laboratory-based agar medium bioassay relative to 1,8-Cineole; how it was run: as §2
# Radish [11] = assay: Pre-emergence herbicidal activity against Raphanus sativus var.Long scarlet (radish) seeds assessed as seed germination at 0.1 mol/l at 25 degC after 72 hr by laboratory-based agar medium bioassay relative to control; how it was run: as §1
# Radish [12] = assay: Pre-emergence herbicidal activity against Raphanus sativus var.Long scarlet (radish) seeds assessed as seed germination at 0.1 mol/l at 25 degC after 72 hr by laboratory-based agar medium bioassay relative to 1,8-Cineole; how it was run: as §2
# Lolium rigidum [13] = assay: Pre-emergence herbicidal activity against Lolium rigidum seeds assessed as root length at 0.1 mol/l at 25 degC after 72 hr by laboratory-based agar medium bioassay relative to 1,8-Cineole; how it was run: as §2
# Lolium rigidum [14] = assay: Pre-emergence herbicidal activity against Lolium rigidum seeds assessed as seed germination at 0.1 mol/l at 25 degC after 72 hr by laboratory-based agar medium bioassay relative to control; how it was run: as §1
# Radish [15] = assay: Pre-emergence herbicidal activity against Raphanus sativus var.Long scarlet (radish) seeds assessed as shoot length at 0.1 mol/l at 25 degC after 72 hr by laboratory-based agar medium bioassay relative to 1,8-Cineole; how it was run: as §2
# Lolium rigidum [16] = assay: Pre-emergence herbicidal activity against Lolium rigidum seeds assessed as seed germination at 0.1 mol/l at 25 degC after 72 hr by laboratory-based agar medium bioassay relative to 1,8-Cineole; how it was run: as §2
# Radish [17] = assay: Pre-emergence herbicidal activity against Raphanus sativus var.Long scarlet (radish) seeds assessed as shoot length at 0.1 mol/l at 25 degC after 72 hr by laboratory-based agar medium bioassay relative to control; how it was run: as §1
# Lolium rigidum [18] = assay: Pre-emergence herbicidal activity against Lolium rigidum seeds assessed as concentration required to suppress shoot growth at 25 degC after 72 hr by laboratory-based agar medium bioassay
Compound,Activity (Lolium rigidum [1]) [%],Activity (Radish [2]) [mol/L],Activity (Lolium rigidum [3]) [%],Activity (Radish [4]) [%],Activity (Lolium rigidum [5]) [mol/L],Activity (Radish [6]) [mol/L],Activity (Lolium rigidum [7]) [mol/L],Activity (Radish [8]) [mol/L],Ratio (Radish [9]),Activity (Radish [11]) [%],Ratio (Radish [12]),Activity (Lolium rigidum [14]) [%],inhibition (Radish [15]),Activity (Radish [17]) [%],Activity (Lolium rigidum [18]) [mol/L],inhibition (Radish [9]),inhibition (Lolium rigidum [10]),inhibition (Radish [12]),inhibition (Lolium rigidum [13]),inhibition (Lolium rigidum [16]),further results
"CC1(C)OC2(C)CC[C@H]1C[C@H]2O (single isomer, unassigned) [2-endo-hydroxy-1,8-cineole]",39.5,0.1,15.4,6.8,0.1,0.01,0.1,0.01,5.5,2.6,13.1,51.5,Active,0,0.01,–,–,–,–,–,Ratio (Lolium rigidum [10]): 1.8; Ratio (Lolium rigidum [13]): 0.6; Ratio (Lolium rigidum [16]): 0.6
"CC(C)[C@]12CC[C@@](C)(O1)[C@H](OC(=O)CC(C)(C)C)C2 (racemic) [2-exo-t-butylacetoxy-1,4-cineole]",–,0.01,–,55.8,0.01,0.1,0.1,0.01,0.7,42.9,0.8,–,–,71.2,0.1,–,–,–,–,–,Ratio (Radish [15]): 0.9
O=C(O)c1ccccc1 [BENZOIC ACID],0,0.01,0,0,0.0001,0.1,0.01,0.01,–,0,–,0,Active,0,0.0001,Active,Active,Active,Active,Active,–
"CC(=O)O[C@@H]1C[C@@]2(C(C)C)CC[C@@]1(C)O2 (racemic) [2-exo-acetoxy-1,4-cineole]",0,0.01,0,2.7,0.01,0.01,0.1,0.01,3.5,4.5,7.5,0,Active,0,0.01,–,Active,–,Active,Active,–
"CCCC(=O)O[C@@H]1C[C@@]2(C(C)C)CC[C@@]1(C)O2 (racemic) [2-exo-butoxy-1,4-cineole]",–,–,–,–,–,–,–,–,–,–,–,–,Active,–,–,Active,–,Active,–,–,–
"CC(C)[C@]12CC[C@@](C)(O1)[C@H](O)C2 (racemic) [2-Exo-hydroxy-1,4-cineole]",6.1,0.1,23.1,9.9,0.01,0.1,0.1,0.1,3.7,2.6,13.1,21.7,–,41.7,0.1,–,–,–,–,–,Ratio (Lolium rigidum [10]): 1.2; Ratio (Lolium rigidum [13]): 3.7; Ratio (Radish [15]): 1.6; Ratio (Lolium rigidum [16]): 1.4
CC(=O)O [ACETIC ACID],0,0.1,0,0,0.01,0.1,0.1,0.1,–,0,–,0,Active,0,0.01,Active,Active,Active,Active,Active,–
CC(C)(C)CC(=O)O [T-BUTYLACETIC ACID],0,0.1,0,0,0.0001,0.1,0.01,0.01,–,0,–,0,Active,0,0.0001,Active,Active,Active,Active,Active,–
"CC1(C)O[C@]2(C)CC[C@@H]1[C@@H](O)C2 (racemic) [3-exo-hydroxy-1,8-cineole]",16.6,0.1,10.2,26.8,0.1,0.1,0.1,0.01,1.4,2.4,14.2,2.6,–,46.5,0.01,–,–,–,–,–,Ratio (Lolium rigidum [10]): 2.8; Ratio (Lolium rigidum [13]): 1.3; Ratio (Radish [15]): 1.4; Ratio (Lolium rigidum [16]): 11.6
"CC(=O)O[C@H]1C[C@@]2(C)CC[C@H]1C(C)(C)O2 (racemic) [3-Exo-acetoxy-1,8-cineole]",7.6,1,21.3,29.2,0.1,0.01,0.1,0.01,1.3,18.9,1.8,34.1,–,64.3,0.1,–,–,–,–,–,Ratio (Lolium rigidum [10]): 1.3; Ratio (Lolium rigidum [13]): 2.9; Ratio (Radish [15]): 1; Ratio (Lolium rigidum [16]): 0.9
CCCCCC(=O)O [HEXANOATE],0,0.1,0,0,0.0001,0.1,0.01,0.001,–,0,–,0,Active,0,0.0001,Active,Active,Active,Active,Active,–
CCCC(=O)O [BUTYRIC ACID],0,0.01,0,0,0.01,0.1,0.01,0.01,–,0,–,0,Active,0,0.1,Active,Active,Active,Active,Active,–
"CC1(C)O[C@]2(C)CC[C@@H]1[C@@H](OC(=O)c1ccccc1)C2 (racemic) [3-exo-benzoxy-1,8-cineole]",10.9,0.1,41.6,42.4,0.01,1,0.1,0.01,0.8,98,0.3,82.2,–,61,0.1,–,–,–,–,–,Ratio (Lolium rigidum [10]): 0.7; Ratio (Lolium rigidum [13]): 2.1; Ratio (Radish [15]): 1.1; Ratio (Lolium rigidum [16]): 0.4
